Publication PMC2925318 (Tetrahedron, 2010)

Biological target: Concanavalin A (Con A) (Canavalia ensiformis, UniProt P02866)
Format: binding
Procedure, shortened: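 Gold chip with mixed carboxyl/hydroxyl dithiol monolayer, aminoethoxyethyl mannoside coupled by EDC/NHS; hydroxyl-only reference flowcell. Con A (2 μM monomer) mixed 1:1 with test compound, equilibrated ≥1 h, then injected at 10 μL/min in 10 mM PBS pH 7.4, 25 °C. Methyl-mannose/HCl regeneration. Glycodendrimers run in triplicate, 2-fold series 50 μg/mL–39 ng/mL. Double-referenced equilibrium responses were fitted to a four-parameter logistic to give IC50.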

Sequence of Concanavalin A (Con A) (P02866 164-281 limits assumed): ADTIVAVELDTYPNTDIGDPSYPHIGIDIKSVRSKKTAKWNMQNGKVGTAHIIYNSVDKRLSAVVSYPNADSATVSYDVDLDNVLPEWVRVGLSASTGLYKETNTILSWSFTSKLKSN
Sequence of Concanavalin A (Con A) (P02866 30-148 limits assumed): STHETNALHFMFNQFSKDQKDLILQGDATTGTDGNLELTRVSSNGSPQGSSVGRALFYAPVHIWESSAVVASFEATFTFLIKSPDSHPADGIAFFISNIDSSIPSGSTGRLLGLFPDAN

Compound: CO[C@H]1O[C@H](CO)[C@@H](O)[C@H](O)[C@@H]1O [Methyl mannose]
- IC50: 240 µM
